SKN-1 inh = suppressors of acrylamide-induced Pgst-4::GFP reporter in worms, primary screen, SKN-1 inhibitor project, whole organism, uHTS, GFP/RFP fluorescence ratio, strain VP596; C. elegans VP596 Pgst-4::GFP/RFP ratio, 24 h; inhibition, % at 21.8 µM; 360,000 tested, 0.49% active;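 active = interference check ratio from 0.5 to 1.5 plus GFP to RFP signal ratio inhibition reaching or exceeding a fixed threshold, cut at about 30% in these data, passing the limit was not always enough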
iPSC survival up = enhancers of single-cell hiPSC survival, primary screen, ATPlite luminescence. survival enhancement, % at 20 µM. AID 602274, 2012. 100% = ROCK inhibitor wells, 0% = DMSO. 360,000 tested, 0.044% active; in the data active = survival enhancement above about 18%;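 also: cells exposed to compounds for 16 hours before the ATP read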
MT1-MMP act inh = blockers of MT1-MMP proenzyme processing, primary screen, HT1080 RFP-PRO-GFP cells, GFP/RFP fluorescence. GFP/RFP ratio fluorescence, overnight; percent of plate control window, DMSO zero. GFP/RFP ratio change, % at 20 µM. 360,000 tested, 0.061% active. AID 651647, 2012;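 active = GFP/RFP ratio change of at least 30% with cell ATP level not reduced by more than half and red fluorescence within 50% of control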
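Material: RFP-PRO-GFP reporter HT1080 cells. Dosing: single-point 20 µM compound, 1% DMSO. Controls: DMSO and RFP-L50D-GFP cell wells. Timing: cells overnight before dosing, compound overnight, 37 °C, 5% CO2. Measure: GFP/RFP fluorescence ratio.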
DAGLB inhibitor = DAGLB lipase inhibitors, primary screen, biochemical, fluorescence, HTS | AID 504411, 2011 | 340,000 tested, 0.059% active | inhibition, % at 5.17 µM | HEK293T DAGLB membrane lysate, EnzChek fluorogenic substrate; in the data active = inhibition above about 34%
Target sequence (Q8NCG7 whole entry, looked up): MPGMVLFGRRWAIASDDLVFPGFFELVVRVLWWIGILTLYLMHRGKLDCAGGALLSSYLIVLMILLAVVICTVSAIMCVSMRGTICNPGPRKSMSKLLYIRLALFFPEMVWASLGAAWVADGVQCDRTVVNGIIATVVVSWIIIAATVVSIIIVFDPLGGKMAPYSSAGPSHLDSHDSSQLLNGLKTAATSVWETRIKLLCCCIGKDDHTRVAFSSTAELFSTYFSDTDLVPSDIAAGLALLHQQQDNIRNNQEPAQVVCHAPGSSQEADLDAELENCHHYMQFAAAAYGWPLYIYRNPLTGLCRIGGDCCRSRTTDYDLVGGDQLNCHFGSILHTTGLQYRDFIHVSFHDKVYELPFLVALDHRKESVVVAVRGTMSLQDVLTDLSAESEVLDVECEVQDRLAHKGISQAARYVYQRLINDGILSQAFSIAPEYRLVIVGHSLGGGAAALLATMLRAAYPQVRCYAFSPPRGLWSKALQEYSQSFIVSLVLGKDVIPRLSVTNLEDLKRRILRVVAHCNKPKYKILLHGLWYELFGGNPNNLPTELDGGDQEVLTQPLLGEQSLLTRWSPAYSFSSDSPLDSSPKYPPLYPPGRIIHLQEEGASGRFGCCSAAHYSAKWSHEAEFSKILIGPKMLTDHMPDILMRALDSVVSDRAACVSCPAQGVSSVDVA
Cneo AK release = Cryptococcus neoformans cell lysis inducers, primary screen, AK release luminescence, single concentration; C. neoformans lysis, adenylate kinase release luminescence, 4 h; normalised: neutral wells 0, clomiphene wells 100; lysis activity, % at 15 µM; 360,000 tested, 0.2% active; AID 651654, 2012;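 active = mean lysis activity across replicates of at least 80%, whatever share of replicates individually reach that level; inactive = mean lysis activity below 80%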
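Signal: Adenylate kinase release luminescence | Assay system: Log-phase Cryptococcus neoformans yeast cells | Input: Cells at 5 × 10^6 per mL | Buffer or medium: Fresh YPD growth medium | Compound: Single dose | Schedule: Static 4 h at 37 °C with compound, 1 h detection | Controls: Clomiphene | Read-out: Luminescence rise reflecting yeast cell lysis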
rRNA inh HTS = reduced GFP signal of wild-type E. coli, primary screen, bacterial rRNA inhibitor project, GFP/RFP fluorescence, OD600, single point. 350,000 tested, 1.6% active. E. coli WT GFP vs humanized-ribosome RFP mutants, 24 h; hits give low values; DMSO median 0, no signal -100. AID 720706, 2013. GFP signal change (wild-type ribosome), % (concentration not given with the values);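 active = significant combined selectivity score with lowered wild-type GFP, culture density cut under 30%, mutant RFP and density less affected; inactive = any of these conditions unmet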
Numbers stand for hits; - = inactive; . = no result given. Most compounds without a hit are left out; they make up all but 1.8% or so of the library.

SMILES | SKN-1 inh | iPSC survival up | MT1-MMP act inh | DAGLB inhibitor | Cneo AK release | rRNA inh HTS
CCCO/N=C1/C(=O)N(c2ccccc2)c2ccccc21 | - | - | - | - | . | -37.9
CCOc1ccc(OCCSc2nc3ccccc3o2)cc1 | - | - | - | - | . | .
FCCCOc1ccc(-c2nccc(-c3ccc(F)cc3)n2)cc1 | - | - | - | - | - | .
CNC[C@H]1Oc2cc(C#Cc3ccc(OC)cc3)ccc2S(=O)(=O)N([C@@H](C)CO)C[C@@H]1C | . | . | . | . | - | -
CC=Cc1ccc2n(c1=O)C[C@@H]1[C@@H](CO)[C@H](C(=O)NCc3ccc4c(c3)OCO4)[C@H]2N1C(=O)COC (mixture of isomers) | . | . | . | . | - | -
C[C@H](CO)N1C[C@H](C)[C@H](CN(C)S(C)(=O)=O)Oc2ccc(NC(=O)Nc3ccc4c(c3)OCO4)cc2C1=O | . | . | . | . | - | -
Cc1ccc(NS(=O)(=O)c2ccc3c(c2)NC(=O)CCS3)cc1C | - | - | - | - | - | -26
O=C(NCCc1ccccc1)c1ccc2c(c1)S(=O)(=O)c1cc(Cl)ccc1C2=O | - | - | - | - | - | -
Clc1ccc(-c2nc(-c3cnccn3)no2)cc1 | 46 | - | - | . | - | -
COc1ccc(C(=O)O)cc1S(=O)(=O)N(CCc1ccccc1)Cc1ccccc1 | - | - | - | - | - | -36
C[C@@H]1CN([C@@H](C)CO)C(=O)Cc2cc(NC(=O)Nc3ccc(F)cc3)ccc2O[C@@H]1CN(C)S(=O)(=O)c1cccs1 | . | . | . | . | - | -
CC1=C(C(=O)OCc2ccccc2)C(c2ccccc2Br)NC(=O)N1 (stereo not drawn) | - | - | - | - | - | -34
Clc1ccc(OCCCCSc2ncccn2)cc1 | 91.4 | - | - | - | . | .
O=C(COC(=O)c1ccc(Cl)nc1)Nc1ccc2ccccc2c1 | 47 | - | - | - | - | -
CCC1CN(C(=O)NCc2ccccc2)c2ccccc2O1 (stereo not drawn) | - | - | - | - | - | -22
O=C(CN1CCOCC1)N[C@@H]1CC[C@H](CCn2cc(C3CCCCC3)nn2)O[C@H]1CO | . | . | . | . | - | -
COc1ccccc1CNc1ccc(Br)cn1 | - | - | - | - | - | -29
C[C@@H]1CN([C@@H](C)CO)C(=O)c2cc(C#CC(C)(C)O)cnc2O[C@@H]1CN(C)Cc1cccc(F)c1 | . | . | . | . | . | -
CC(C)C#Cc1cnc2c(c1)C(=O)N([C@H](C)CO)C[C@H](C)[C@H](CN(C)C(=O)Nc1cccc(F)c1)O2 | . | . | . | . | - | -
COc1ccc(Nc2nnc(-c3ccc(C(N)=O)cc3)c3ccccc23)cc1 | - | - | - | - | - | -38
C[C@H]1CN([C@@H](C)CO)C(=O)c2cc(NC(=O)CCC(F)(F)F)ccc2O[C@@H]1CN(C)C(=O)Nc1cccc2ccccc12 | . | . | . | . | - | -
COc1ccc(NCC(O)Cn2c(C)c(C)c3ccccc32)cc1 (stereo not drawn) | - | - | - | - | . | -40.0
FCCCOc1ccc(-c2ccnc(-c3ccccc3)n2)cc1 | 57.0 | - | - | - | - | .
COc1cccc(OC)c1OCC(=O)Nc1ccc(S(=O)(=O)N2CCCC2)cc1 | - | - | - | - | - | -33.7
O=C(Nc1cc(F)ccc1F)N1CCN(c2ccnc3cc(Cl)ccc23)CC1 | - | - | - | - | . | -28
CC1CN(C(=O)COC(=O)c2cccc(S(=O)(=O)N3CCc4ccccc43)c2)CC(C)O1 (stereo not drawn) | - | - | - | - | - | -
Cc1noc(C)c1NC(=O)Nc1ccc2c(c1)C(=O)N([C@H](C)CO)C[C@@H](C)[C@H](CN(C)C(=O)Nc1ccc(C(F)(F)F)cc1)O2 | . | . | . | . | - | -

Bioassay records: PubChem BioAssay, several laboratories
